# Measured values taken from ChEMBL document CHEMBL1134286, “Novel erythromycin derivatives with aryl groups tethered to the C-6 position are potent protein synthesis inhibitors and active against multidrug-resistant respiratory pathogens” (J Med Chem, 2001).
# Legend:
# Type in all cases: functional
# [1] = Minimum inhibitory concentration against Streptococcus pneumoniae 5737 MLSB
# Procedure, shortened: (§1)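 MICs were determined by agar dilution following National Committee for Clinical Laboratory Standards recommendations. Values are in µg/mL.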
# Streptococcus pneumoniae [2] = test: Minimum inhibitory concentration against Streptococcus pneumoniae ATCC 6303 Ery-S; procedure, shortened: as §1
# Streptococcus pneumoniae [3] = test: Minimum inhibitory concentration against Streptococcus pneumoniae 5649 efflux; procedure, shortened: as §1
# [4] = Minimum inhibitory concentration against Streptococcus pyogenes 930MLSB; procedure, shortened: as §1
# Staphylococcus aureus [5] = test: Minimum inhibitory concentration against Staphylococcus aureus ATCC 6538PEry-S; conditions: ATCC 6538P; procedure, shortened: as §1
# [6] = Minimum inhibitory concentration against Streptococcus pyogenes PIU2548 efflux; procedure, shortened: as §1
# Staphylococcus aureus [7] = test: Minimum inhibitory concentration against Staphylococcus aureus A 5278 MLSB-c; procedure, shortened: as §1
# [8] = Minimum inhibitory concentration against Streptococcus pyogenes EES 61 Ery-S; procedure, shortened: as §1
# Staphylococcus aureus [9] = test: Minimum inhibitory concentration against Staphylococcus aureus A 5177 MLSB-i; procedure, shortened: as §1
# [10] = Minimum inhibitory concentration against Haemophilus influenzae DILL Amp-R; procedure, shortened: as §1
MIC [1],MIC (Streptococcus pneumoniae [2]),MIC (Streptococcus pneumoniae [3]),MIC [4],MIC (Staphylococcus aureus [5]),MIC [6],MIC (Staphylococcus aureus [7]),MIC [8],MIC (Staphylococcus aureus [9]),MIC [10],Structure (SMILES)
1 µg/mL,0.004 µg/mL,0.25 µg/mL,1 µg/mL,0.05 µg/mL,0.25 µg/mL,> 100 µg/mL,0.004 µg/mL,0.05 µg/mL,1 µg/mL,CC[C@H]1OC(=O)[C@H](C)C(=O)[C@H](C)[C@@H](O[C@@H]2O[C@H](C)C[C@H](N(C)C)[C@H]2O)[C@](C)(OC/C=C/c2ccc3ncccc3c2)C[C@@H](C)C(=O)[C@H](C)[C@H]2NC(=O)O[C@@]21C
4 µg/mL,0.125 µg/mL,2 µg/mL,32 µg/mL,0.39 µg/mL,2 µg/mL,> 100 µg/mL,0.03 µg/mL,0.2 µg/mL,8 µg/mL,CC[C@H]1OC(=O)[C@H](C)C(=O)[C@H](C)[C@@H](O[C@@H]2O[C@H](C)C[C@H](N(C)C)[C@H]2O)[C@](C)(OC/C=C/c2cnc3ccccc3c2)C[C@@H](C)C(=O)[C@H](C)[C@H]2N(CCN(C)C)C(=O)O[C@]12C
32 µg/mL,1 µg/mL,1 µg/mL,64 µg/mL,6.2 µg/mL,4 µg/mL,> 100 µg/mL,0.5 µg/mL,6.2 µg/mL,> 64 µg/mL,CC[C@H]1OC(=O)[C@H](C)C(=O)[C@H](C)[C@@H](O[C@@H]2O[C@H](C)C[C@H](N(C)C)[C@H]2O)[C@](C)(OCCCc2ccccc2)C[C@@H](C)C(=O)[C@H](C)[C@@H](O)[C@]1(C)O
–,–,–,> 100 µg/mL,25 µg/mL,12.5 µg/mL,> 100 µg/mL,6.2 µg/mL,25 µg/mL,–,CC[C@H]1OC(=O)[C@H](C)C(=O)[C@H](C)[C@@H](O[C@@H]2O[C@H](C)C[C@H](N(C)C)[C@H]2O)[C@](C)(OCCN)C[C@@H](C)C(=O)[C@H](C)[C@@H](O)[C@]1(C)O
64 µg/mL,0.125 µg/mL,1 µg/mL,16 µg/mL,0.39 µg/mL,1 µg/mL,> 100 µg/mL,0.125 µg/mL,0.39 µg/mL,8 µg/mL,CC[C@H]1OC(=O)[C@H](C)C(=O)[C@H](C)[C@@H](O[C@@H]2O[C@H](C)C[C@H](N(C)C)[C@H]2O)[C@](C)(OC/C=C/c2ccc3ccccc3n2)C[C@@H](C)C(=O)[C@H](C)[C@H]2NC(=O)O[C@@]21C
> 128 µg/mL,0.25 µg/mL,0.5 µg/mL,> 128 µg/mL,1.56 µg/mL,4 µg/mL,> 100 µg/mL,0.25 µg/mL,1.56 µg/mL,32 µg/mL,C=CCO[C@]1(C)C[C@@H](C)C2=NCCN3C(=O)O[C@](C)([C@@H](CC)OC(=O)[C@H](C)C(=O)[C@H](C)[C@H]1O[C@@H]1O[C@H](C)C[C@H](N(C)C)[C@H]1O)[C@H]3[C@H]2C
> 128 µg/mL,4 µg/mL,8 µg/mL,> 128 µg/mL,12.5 µg/mL,32 µg/mL,> 100 µg/mL,–,50 µg/mL,> 128 µg/mL,C=CCO[C@]1(C)C[C@@H](C)C(=O)[C@H](C)[C@@H](O)[C@](C)(O)[C@@H](CC)OC(=O)[C@H](C)C(=O)[C@H](C)[C@H]1O[C@@H]1O[C@H](C)C[C@H](N(C)C)[C@H]1O
> 128 µg/mL,2 µg/mL,4 µg/mL,> 128 µg/mL,6.2 µg/mL,8 µg/mL,> 100 µg/mL,2 µg/mL,6.2 µg/mL,64 µg/mL,CC[C@H]1OC(=O)[C@H](C)C(=O)[C@H](C)[C@@H](O[C@@H]2O[C@H](C)C[C@H](N(C)C)[C@H]2O)[C@](C)(OCCNCCc2ccccc2)C[C@@H](C)C(=O)[C@H](C)[C@@H](O)[C@]1(C)O
> 32 µg/mL,0.03 µg/mL,0.5 µg/mL,> 32 µg/mL,0.2 µg/mL,0.5 µg/mL,> 100 µg/mL,0.03 µg/mL,0.1 µg/mL,8 µg/mL,CC[C@H]1OC(=O)[C@H](C)C(=O)[C@H](C)[C@@H](O[C@@H]2O[C@H](C)C[C@H](N(C)C)[C@H]2O)[C@](C)(OC/C=C/c2cccc3cccnc23)C[C@@H](C)C(=O)[C@H](C)[C@H]2NC(=O)O[C@@]21C
8 µg/mL,0.015 µg/mL,0.25 µg/mL,16 µg/mL,0.1 µg/mL,0.25 µg/mL,50 µg/mL,0.015 µg/mL,0.1 µg/mL,4 µg/mL,CC[C@H]1OC(=O)[C@H](C)C(=O)[C@H](C)[C@@H](O[C@@H]2O[C@H](C)C[C@H](N(C)C)[C@H]2O)[C@](C)(OC/C=C/c2cccc3ccccc23)C[C@@H](C)C(=O)[C@H](C)[C@H]2NC(=O)O[C@@]21C
1 µg/mL,0.03 µg/mL,0.25 µg/mL,4 µg/mL,0.1 µg/mL,0.25 µg/mL,> 100 µg/mL,0.015 µg/mL,0.1 µg/mL,4 µg/mL,CC[C@H]1OC(=O)[C@H](C)C(=O)[C@H](C)[C@@H](O[C@@H]2O[C@H](C)C[C@H](N(C)C)[C@H]2O)[C@](C)(OC/C=C/c2cnc3ccccc3c2)C[C@@H](C)C(=O)[C@H](C)[C@H]2N(C)C(=O)O[C@]12C
32 µg/mL,0.03 µg/mL,0.5 µg/mL,4 µg/mL,0.05 µg/mL,0.25 µg/mL,> 100 µg/mL,0.03 µg/mL,0.05 µg/mL,–,CC[C@H]1OC(=O)[C@H](C)C(=O)[C@H](C)[C@@H](O[C@@H]2O[C@H](C)C[C@H](N(C)C)[C@H]2O)[C@](C)(OCC2CC2c2cnc3ccccc3c2)C[C@@H](C)C(=O)[C@H](C)[C@H]2NC(=O)O[C@@]21C (some centres undefined)
> 128 µg/mL,0.015 µg/mL,1 µg/mL,16 µg/mL,0.1 µg/mL,1 µg/mL,> 100 µg/mL,0.015 µg/mL,0.1 µg/mL,16 µg/mL,CC[C@H]1OC(=O)[C@H](C)C(=O)[C@H](C)[C@@H](O[C@@H]2O[C@H](C)C[C@H](N(C)C)[C@H]2O)[C@](C)(OC/C=C/c2ccc3ccccc3c2)C[C@@H](C)C(=O)[C@H](C)[C@H]2NC(=O)O[C@@]21C
32 µg/mL,0.06 µg/mL,4 µg/mL,32 µg/mL,0.39 µg/mL,16 µg/mL,> 100 µg/mL,0.03 µg/mL,6.2 µg/mL,4 µg/mL,CC[C@H]1OC(=O)[C@H](C)[C@@H](O[C@H]2C[C@@](C)(OC)[C@@H](O)[C@H](C)O2)[C@H](C)[C@@H](O[C@@H]2O[C@H](C)C[C@H](N(C)C)[C@H]2O)[C@](C)(OC/C=C/c2ccccc2)C[C@@H](C)C(=O)[C@H](C)[C@@H](O)[C@]1(C)O
> 64 µg/mL,0.25 µg/mL,4 µg/mL,> 64 µg/mL,3.1 µg/mL,4 µg/mL,> 100 µg/mL,0.5 µg/mL,1.56 µg/mL,16 µg/mL,CC[C@H]1OC(=O)[C@H](C)C(=O)[C@H](C)[C@@H](O[C@@H]2O[C@H](C)C[C@H](N(C)C)[C@H]2O)[C@](C)(OCCNCc2ccccc2)C[C@@H](C)C(=O)[C@H](C)[C@@H](O)[C@]1(C)O
4 µg/mL,0.03 µg/mL,0.5 µg/mL,> 128 µg/mL,0.05 µg/mL,1 µg/mL,> 100 µg/mL,0.03 µg/mL,0.05 µg/mL,4 µg/mL,CC[C@H]1OC(=O)[C@H](C)C(=O)[C@H](C)[C@@H](O[C@@H]2O[C@H](C)C[C@H](N(C)C)[C@H]2O)[C@](C)(OC/C=C/c2ccc3cccnc3c2)C[C@@H](C)C(=O)[C@H](C)[C@H]2NC(=O)O[C@@]21C
64 µg/mL,1 µg/mL,2 µg/mL,64 µg/mL,1.56 µg/mL,2 µg/mL,> 100 µg/mL,0.25 µg/mL,1.56 µg/mL,128 µg/mL,CC[C@H]1OC(=O)[C@H](C)C(=O)[C@H](C)[C@@H](O[C@@H]2O[C@H](C)C[C@H](N(C)C)[C@H]2O)[C@](C)(OC/C=C/c2ccccc2)C[C@@H](C)C(=O)[C@H](C)[C@@H](O)[C@]1(C)O
0.5 µg/mL,0.03 µg/mL,2 µg/mL,0.5 µg/mL,0.05 µg/mL,2 µg/mL,> 100 µg/mL,0.03 µg/mL,0.05 µg/mL,2 µg/mL,CC[C@H]1OC(=O)[C@H](C)C(=O)[C@H](C)[C@@H](O[C@@H]2O[C@H](C)C[C@H](N(C)C)[C@H]2O)[C@](C)(OC/C=C/c2cnc3ncccc3c2)C[C@@H](C)C(=O)[C@H](C)[C@H]2NC(=O)O[C@@]21C
> 128 µg/mL,0.03 µg/mL,0.5 µg/mL,> 128 µg/mL,0.1 µg/mL,0.5 µg/mL,> 100 µg/mL,0.03 µg/mL,0.1 µg/mL,8 µg/mL,CC[C@H]1OC(=O)[C@H](C)C(=O)[C@H](C)[C@@H](O[C@@H]2O[C@H](C)C[C@H](N(C)C)[C@H]2O)[C@](C)(OC/C=C/c2cccnc2)C[C@@H](C)C(=O)[C@H](C)[C@H]2NC(=O)O[C@@]21C
> 128 µg/mL,1 µg/mL,2 µg/mL,> 128 µg/mL,6.2 µg/mL,4 µg/mL,> 100 µg/mL,0.5 µg/mL,6.2 µg/mL,64 µg/mL,C=CCO[C@]1(C)C[C@@H](C)C(=O)[C@H](C)[C@H]2N(CCN(C)C)C(=O)O[C@]2(C)[C@@H](CC)OC(=O)[C@H](C)C(=O)[C@H](C)[C@H]1O[C@@H]1O[C@H](C)C[C@H](N(C)C)[C@H]1O
2 µg/mL,0.03 µg/mL,2 µg/mL,> 100 µg/mL,0.2 µg/mL,2 µg/mL,> 100 µg/mL,0.03 µg/mL,0.39 µg/mL,4 µg/mL,CC[C@H]1OC(=O)[C@H](C)C(=O)[C@H](C)[C@@H](O[C@@H]2O[C@H](C)C[C@H](N(C)C)[C@H]2O)[C@](C)(OCCNCCCc2cnc3ccccc3c2)C[C@@H](C)C(=O)[C@H](C)[C@H]2NC(=O)O[C@@]21C
